Assays:
[1] = tested on: Human immunodeficiency virus 1; assay: Inhibitory effect against HIV-1 in human peripheral blood monocyte cells(PBMC) (EC50 ->7.44 ug/mL); assay type: functional, organism-based
[2] = tested on: Human immunodeficiency virus 1; assay: Inhibitory effect against HIV-1 induced cytopathic effects(HIV-1 neutralization) in MT-4 lymphocytes at a concentration of 100 ug/mL (0.3500 uM/mL).; assay type: functional
Outline: (§1)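 HIV-1 Molt IIIB (~2 × 10^4 TCID50 in 100 μL) preincubated 1 h at 37 °C with a single compound dose, then added to MT-4 cells (5 × 10^5 cells/well, 1 mL). Cultured at 37 °C, 5% CO2. Viable cells counted by trypan blue exclusion on days 4 and 7. Triplicates; % viable cells. Controls: infected cells (positive), uninfected cells (negative).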

MT4 [3] = assay: Cytotoxic effect in cultured MT-4 lymphocytes at a concentration of 100 ug/mL (0.3500 uM/mL).; assay type: functional, Homo sapiens
Outline: (§2)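 MT-4 cells at 5 × 10^4 cells/well, 1 mL total, cultured with compound diluted in RPMI 1640 with 10% FBS, 10 mM HEPES, penicillin/streptomycin and 2 mM glutamine, at 37 °C under 5% CO2. Viability was scored by trypan blue exclusion on days 4 and 7, in triplicate, as % viable cells.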

MT4 [4] = assay: Cytotoxic effect in cultured MT-4 lymphocytes at a concentration of 10 ug/mL (0.0350 uM/mL).; assay type: functional, Homo sapiens; outline: as §2
MT4 [5] = assay: Cytotoxic effect in cultured MT-4 lymphocytes at a concentration of 2 ug/mL (0.0070 uM/mL).; assay type: functional, Homo sapiens; outline: as §2
[6] = Calu3 lung tumor cell proliferation inhibition by the compound in vitro at a concentration of 0.015 uM.; assay type: functional, Homo sapiens
Outline: (§3)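 Tumor cells grown in RPMI-1640 in 1% agar with 5% fetal bovine serum, exposed to the specified concentrations for 1 week. Viability was assessed against a control given distilled water in place of drug. 5-Fluorouracil served as the positive cytotoxic standard. Results are reported as concentration-dependent cell survival.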

[7] = Calu3 lung tumor cell proliferation inhibition by the compound in vitro at a concentration of 0.15 uM.; assay type: functional, Homo sapiens; outline: as §3
[8] = Calu3 lung tumor cell proliferation inhibition by the compound in vitro at a concentration of 1.5 uM.; assay type: functional, Homo sapiens; outline: as §3
COLO 320DM [9] = assay: COLO 320DM colon tumor cell proliferation inhibition by the compound in vitro at a concentration of 1.5 uM.; assay type: functional, Homo sapiens; outline: as §3
COLO 320DM [10] = assay: COLO 320DM colon tumor cell proliferation inhibition by the compound in vitro at a concentration of 0.015 uM.; assay type: functional, Homo sapiens; outline: as §3
COLO 320DM [11] = assay: COLO 320DM colon tumor cell proliferation inhibition by the compound in vitro at a concentration of 0.15 uM.; assay type: functional, Homo sapiens; outline: as §3
[12] = tested on: Human immunodeficiency virus 1; assay: Inhibitory effect against HIV-1 in human peripheral blood monocyte cells(PBMC) (EC50-22.6 ug/mL); assay type: functional, organism-based
[13] = tested on: Human immunodeficiency virus 1; assay: Inhibitory effect against HIV-1 induced cytopathic effects(HIV-1 neutralization) in MT-4 lymphocytes at a concentration of 10 ug/mL (0.0375 uM/mL).; assay type: functional; outline: as §1
MT4 [14] = assay: Cytotoxic effect in cultured MT-4 lymphocytes at a concentration of 100 ug/mL (0.3750 uM/mL).; assay type: functional, Homo sapiens; outline: as §2
MCF7 [15] = assay: […] breast tumor cell proliferation inhibition by the compound in vitro at a concentration of 0.015 uM.; assay type: functional, Homo sapiens
Outline: (§4)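 Breast tumor cells treated with specified compound concentrations in RPMI-1640 in 1% agar with 5% FBS for 1 week. Viability compared with a control given distilled water in place of drug; 5-fluorouracil as standard cytotoxic drug. Reported as concentration-dependent cell survival.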

MCF7 [16] = assay: […] breast tumor cell proliferation inhibition by the compound in vitro at a concentration of 0.15 uM.; assay type: functional, Homo sapiens; outline: as §4
MCF7 [17] = assay: […] breast tumor cell proliferation inhibition by the compound in vitro at a concentration of 1.5 uM.; assay type: functional, Homo sapiens; outline: as §4
MT4 [18] = assay: Cytotoxic effect in cultured MT-4 lymphocytes at a concentration of 2 ug/mL (0.0076 uM/mL).; assay type: functional, Homo sapiens; outline: as §2
MT4 [19] = assay: Cytotoxic effect in cultured MT-4 lymphocytes at a concentration of 10 ug/mL (0.0375 uM/mL).; assay type: functional, Homo sapiens; outline: as §2

SMILES | EC50 [1] [µM] | Viability [2] [%] | Viability (MT4 [3]) [%] | Viability (MT4 [4]) [%] | Viability (MT4 [5]) [%] | Viability [6] [%] | Viability [7] [%] | Viability [8] [%] | Viability (COLO 320DM [9]) [%] | Viability (COLO 320DM [10]) [%] | Viability (COLO 320DM [11]) [%] | EC50 [12] [µM] | Viability [13] [%] | Viability (MT4 [14]) [%] | Viability (MCF7 [15]) [%] | Viability (MCF7 [16]) [%] | Viability (MCF7 [17]) [%] | Viability (MT4 [18]) [%] | Viability (MT4 [19]) [%]
Cc1nc2cc(Nc3ccccc3C(=O)[O-])ccc2s1.[Na+] | 26 | 18.2 | 93.3 | 92.6 | 87.5 |  |  |  |  |  |  |  |  |  |  |  |  |  | 
Cc1nc2cc3nc4ccccc4c(O)c3cc2s1.Cl |  |  |  |  |  | 98 | 36 | 0 | 0 | 117 | 49 | 84.6 | 19.4 | 74.3 | 91 | 38 | 0 | 91.9 | 87.2

— ChEMBL document CHEMBL1125493, “HIV-1 neutralization and tumor cell proliferation inhibition in vitro by simplified analogues of pyrido[4,3,2-mn]thiazolo[5,4-b]acridine marine alkaloids” (J Med Chem, 1992)
